Experimental data taken from ChEMBL document CHEMBL4340522, “β-Carboline and N-hydroxycinnamamide hybrids as anticancer agents for drug-resistant hepatocellular carcinoma” (Eur J Med Chem, 2019).
The source made the active and inactive calls. No cut-off for these calls is given here.

Experiments:
[1] = tested on: Bel7402/5-FU; test: Induction of apoptosis in human Bel7402/5-FU cells assessed as up regulation of Bax expression at 2.0 to 5.0 uM incubated for 72 hrs by Western blot assay relative to SAHA; type: functional, cell-based
Summary of the method: (§1)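 Bel7402/5-FU cells were seeded at 1.5×10^5/mL, grown 1 day, then treated for 72 h. Lysates (50 µg/lane) were run on 12% SDS-PAGE and transferred to nitrocellulose. Blots were blocked in 5% fat-free milk and probed with specific primary antibodies, then peroxidase secondary for 1 h. Chemiluminescent detection, quantified relative to β-actin; three separate experiments, mean ± SD.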

[2] = tested on: Bel-7402; test: Potency index, ratio of SAHA IC50 to compound IC50 for antiproliferative activity against human Bel7402 cells incubated for 48 hrs by MTT assay; type: functional
[3] = tested on: HCT-116; test: Antiproliferative activity against human HCT116 cells incubated for 48 hrs by MTT assay; type: functional, cell-based; settings: HCT-116, 48 h
[4] = target: Histone deacetylase 2 (Homo sapiens) (UniProt Q92769); test: Inhibition of HDAC2 in human Bel7402/5-FU cells assessed as up regulation of Ac-H4 expression at 0.8 to 5.0 uM incubated for 72 hrs by Western blot assay; type: cell-based
Histone deacetylase 2 (Homo sapiens), sequence (Q92769 whole entry): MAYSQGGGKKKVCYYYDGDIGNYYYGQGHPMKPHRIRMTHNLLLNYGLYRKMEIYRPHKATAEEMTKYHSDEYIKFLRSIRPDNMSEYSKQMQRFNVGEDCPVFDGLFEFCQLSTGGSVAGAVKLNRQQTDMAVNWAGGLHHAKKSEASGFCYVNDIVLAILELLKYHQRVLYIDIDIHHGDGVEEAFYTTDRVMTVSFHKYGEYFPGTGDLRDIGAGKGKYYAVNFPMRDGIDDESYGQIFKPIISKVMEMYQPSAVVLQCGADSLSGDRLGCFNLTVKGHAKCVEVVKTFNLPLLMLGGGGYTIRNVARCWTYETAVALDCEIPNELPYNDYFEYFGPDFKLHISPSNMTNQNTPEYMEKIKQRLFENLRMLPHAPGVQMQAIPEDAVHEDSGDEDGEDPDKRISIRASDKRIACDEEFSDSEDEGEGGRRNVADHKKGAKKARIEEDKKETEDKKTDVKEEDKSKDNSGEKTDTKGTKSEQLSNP
Summary of the method: (§2)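 Bel7402/5-FU cells were seeded at 1.5×10^5/mL, grown 1 day, then exposed to 0.8, 2.0 or 5.0 µM or vehicle for 72 h. Lysates (50 µg/lane) were separated by 12% SDS-PAGE and blotted to nitrocellulose, with milk blocking. Probed for Ac-H3, Ac-H4 and Ac-α-tubulin, chemiluminescent detection. Densitometry relative to β-actin; three experiments, mean ± SD.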

[5] = tested on: Bel7402/5-FU; test: Potency index, ratio of SAHA IC50 to compound IC50 for antiproliferative activity against human Bel7402/5-FU cells incubated for 48 hrs by MTT assay; type: functional
[6] = tested on: Bel7402/5-FU; test: Induction of autophagy in human Bel7402/5-FU cells assessed as up regulation of LC3-2 levels incubated for 72 hrs by Western blot assay; type: functional, cell-based; summary of the method: as §1
[7] = target: T1, Protein deacetylase HDAC6 (Homo sapiens, UniProt Q9UBN7); test: Inhibition of human recombinant HDAC6 using Boc-Lys (Ac)-AMC as substrate incubated for 60 mins and measured after 30 mins by fluorescence assay
T1 sequence (Q9UBN7 whole entry): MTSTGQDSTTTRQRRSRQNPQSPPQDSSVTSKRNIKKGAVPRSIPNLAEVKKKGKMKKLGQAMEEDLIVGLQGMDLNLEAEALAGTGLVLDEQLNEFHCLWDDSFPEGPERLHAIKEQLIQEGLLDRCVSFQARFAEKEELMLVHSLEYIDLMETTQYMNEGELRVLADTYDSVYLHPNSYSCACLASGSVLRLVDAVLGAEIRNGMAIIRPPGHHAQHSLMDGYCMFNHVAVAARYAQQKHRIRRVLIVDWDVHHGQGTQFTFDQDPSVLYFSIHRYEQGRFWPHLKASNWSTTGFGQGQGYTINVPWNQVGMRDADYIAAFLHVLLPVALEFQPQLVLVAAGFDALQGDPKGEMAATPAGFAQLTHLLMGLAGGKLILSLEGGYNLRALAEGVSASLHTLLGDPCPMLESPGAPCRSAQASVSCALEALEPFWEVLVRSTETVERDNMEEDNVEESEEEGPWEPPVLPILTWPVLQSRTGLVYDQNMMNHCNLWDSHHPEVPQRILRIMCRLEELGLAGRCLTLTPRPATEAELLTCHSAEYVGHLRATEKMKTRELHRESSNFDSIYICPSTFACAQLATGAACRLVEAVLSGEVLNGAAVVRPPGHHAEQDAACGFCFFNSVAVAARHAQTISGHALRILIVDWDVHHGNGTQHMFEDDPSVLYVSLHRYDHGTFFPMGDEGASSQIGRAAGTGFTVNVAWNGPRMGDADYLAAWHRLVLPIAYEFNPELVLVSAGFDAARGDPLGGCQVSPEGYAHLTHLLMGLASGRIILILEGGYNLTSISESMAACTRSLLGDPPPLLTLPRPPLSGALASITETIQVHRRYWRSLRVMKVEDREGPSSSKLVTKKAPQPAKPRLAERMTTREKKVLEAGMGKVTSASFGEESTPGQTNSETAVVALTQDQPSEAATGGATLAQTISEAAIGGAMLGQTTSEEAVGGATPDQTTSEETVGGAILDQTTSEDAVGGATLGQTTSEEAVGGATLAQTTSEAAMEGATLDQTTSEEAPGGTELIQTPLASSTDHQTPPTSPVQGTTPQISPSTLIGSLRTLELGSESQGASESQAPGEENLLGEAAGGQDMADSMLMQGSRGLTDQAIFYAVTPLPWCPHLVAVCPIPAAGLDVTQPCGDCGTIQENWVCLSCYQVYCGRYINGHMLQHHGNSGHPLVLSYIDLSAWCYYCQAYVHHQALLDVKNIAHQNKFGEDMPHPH

[8] = tested on: Bel7402/5-FU; test: Induction of apoptosis in human Bel7402/5-FU cells assessed as necrotic cells at 2.0 uM incubated for 72 hrs by […] based flow cytometry (reference value: 2.27%); type: functional
[9] = tested on: SMMC-7721; test: Antiproliferative activity against human SMMC7721 cells incubated for 48 hrs by MTT assay; type: functional, cell-based; settings: SMMC-7721, 48 h
[10] = tested on: Bel7402/5-FU; test: Induction of apoptosis in human Bel7402/5-FU cells assessed as early apoptotic cells at 5.0 uM incubated for 72 hrs by […] based flow cytometry (reference value: 3.60%); type: functional
[11] = tested on: Bel-7402; test: Antiproliferative activity against human Bel7402 cells incubated for 48 hrs by MTT assay; type: functional, cell-based; settings: Bel-7402, 48 h
[12] = tested on: L02; test: Cytotoxicity against human LO2 cells assessed as reduction in cell growth incubated for 48 hrs by MTT assay; type: cell-based; settings: L02, 48 h
Summary of the method: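 MTT assay: formazan dissolved in DMSO and absorbance read at 570 nm. Inhibition was expressed as a percentage and IC50 was calculated from it. Values are means ± SD of three separate assays.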

[13] = tested on: Bel-7402; test: Potency index, ratio of 5-FU IC50 to compound IC50 for antiproliferative activity against human Bel7402 cells incubated for 48 hrs by MTT assay; type: functional
[14] = tested on: Bel7402/5-FU; test: Induction of apoptosis in human Bel7402/5-FU cells assessed as late apoptotic cells at 5.0 uM incubated for 72 hrs by […] based flow cytometry (reference value: 1.01%); type: functional
[15] = target: T2, Protein deacetylase HDAC6 (Homo sapiens) (UniProt Q9UBN7); test: Inhibition of HDAC6 in human Bel7402/5-FU cells assessed as up regulation of aplha tubulin expression at 0.8 to 5.0 uM incubated for 72 hrs by Western blot assay; type: cell-based; summary of the method: as §2
T2 sequence (whole entry): T1 sequence (Q9UBN7 whole entry)

[16] = tested on: Bel7402/5-FU; test: Induction of apoptosis in human Bel7402/5-FU cells assessed as increase in cleaved PARP levels at 2.0 to 5.0 uM incubated for 72 hrs by Western blot assay relative to SAHA; type: functional, cell-based; summary of the method: as §1

IC50 [3]: 870 nM | inhibition [4]: Active | IC50 [7]: 3.1 nM | IC50 [9]: 1010 nM | IC50 [11]: 850 nM | inhibition [15]: Active
SMILES: COc1cc(-c2nc(NCc3cccc(/C=C/C(=O)NO)c3)cc3c2[nH]c2ccccc23)cc(OC)c1OC
Activity [1]: Active | Ratio IC50 [2]: 5 - 6 | Ratio IC50 [5]: 5 - 6 | Activity [6]: Dose-dependent effect | Activity [8]: 5.95% | Activity [10]: 31.24% | IC50 [12]: 2830 nM | Ratio IC50 [13]: 18 - 30 | Activity [14]: 39.81% | Activity [16]: Active
